Assay results: ChEMBL document CHEMBL1121917, “Structure--activity relationships in a broad-spectrum anthelmintic series. Acid chloride phenylhydrazones. 1. Aryl substitutions and chloride variations” (1981)

What was measured:
Mus musculus [1] = organism: Mus musculus; assay: Percent clearance of Syphacaia obvelata from mouse after oral treatment of 1.87 mg/mouse/day; assay type: functional
In short: (§1)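 Mice naturally carrying Syphacia obvelata were experimentally infected with Nematospiroides dubius and Hymenolepis nana, then grouped after a 2-week prepatency. Finely ground compound was suspended in aqueous 0.10% carboxymethylcellulose, 0.04% polysorbate 80 and 0.0042% polyparaben, and 0.1 mL was given orally by cannula once daily for 4 days to five mice. Necropsy followed 2 days later, scoring presence or absence of each parasite. Control clearance was subtracted from the treated clearance.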

Ovis aries [2] = assay: Percent reduction in Strongyloides eggs per gram, after treatment with 100 mg/kg dose of compound perorally in sheep; assay type: functional, Egg; conditions: route oral
In short: (§2)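 Naturally parasitized lambs, dosed orally either with a suspension by stomach tube or with finely ground compound in gelatin capsules by balling gun. Activity was scored by the clinical test method, meaning a significant fall in helminth egg counts after treatment.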

Ovis aries [3] = assay: Percent reduction in Haemonchus eggs per gram, after treatment with 400 mg/kg dose of compound perorally in sheep; assay type: functional, Egg; conditions: route oral
In short: (§3)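 Naturally parasitized lambs were dosed orally at the stated mg/kg. Dosing was either as a suspension of finely ground compound by stomach tube, or as ground compound weighed into gelatin capsules and given by balling gun. Activity was scored by the clinical test method: the decrease in posttreatment helminth eggs per gram.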

Ovis aries [4] = assay: Percent reduction in Trichuris eggs per gram, after treatment with 400 mg/kg dose of compound perorally in sheep; assay type: functional, Egg; conditions: route oral; in short: as §2
Ovis aries [5] = assay: Percent reduction in Trichostrongylus eggs per gram, after treatment with 100 mg/kg dose of compound perorally in sheep; assay type: functional, Egg; conditions: route oral; in short: as §2
Ovis aries [6] = assay: Percent reduction in Cooperia eggs per gram, after treatment with 400 mg/kg dose of compound perorally in sheep; assay type: functional, Egg; conditions: route oral
In short: (§4)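 Naturally parasitized lambs received compound orally, either as the aqueous suspension by stomach tube or as finely ground powder in gelatin capsules by balling gun. Activity was judged by the clinical test method, as a significant decrease in posttreatment helminth egg counts.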

Canis familiaris [7] = organism: Canis familiaris; assay: percent reduction in Uncinaria eggs per gram, after oral treatment of 100 mg/dog dose of compound in a single treatment; assay type: functional, Canis lupus familiaris, Egg
Ovis aries [8] = assay: Percent reduction in Haemonchus eggs per gram, after treatment with 300 mg/kg dose of compound perorally in sheep; assay type: functional, Egg; conditions: route oral; in short: as §3
Canis familiaris [9] = organism: Canis familiaris; assay: percent reduction in Ancylostoma eggs per gram, after oral treatment of 100 mg/dog dose of compound in a single treatment; assay type: functional, Canis lupus familiaris, Egg
In short: (§5)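 Dogs naturally infected with Toxascaris leonina were experimentally infected with mixed Ancylostoma caninum and Uncinaria stenocephala larvae. Finely ground compound was given orally in gelatin capsules. Three egg count determinations were made before and three after treatment in each experiment.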

Ovis aries [10] = assay: Percent reduction in Nematodirus eggs per gram, after treatment with 100 mg/kg dose of compound perorally in sheep; assay type: functional, Egg; conditions: route oral; in short: as §3
Canis familiaris [11] = organism: Canis familiaris; assay: percent reduction in Ancylostoma eggs per gram, after oral treatment of 150 mg/dog dose of compound in a single treatment; assay type: functional, Canis lupus familiaris, Egg
Ovis aries [12] = assay: Percent reduction in Ostertagia eggs per gram, after treatment with 100 mg/kg dose of compound perorally in sheep; assay type: functional, Egg; conditions: route oral; in short: as §3
Canis familiaris [13] = organism: Canis familiaris; assay: percent reduction in Uncinaria eggs per gram, after oral treatment of 150 mg/dog dose of compound in a single treatment; assay type: functional, Canis lupus familiaris, Egg
Ovis aries [14] = assay: Percent reduction in Trichuris eggs per gram, after treatment with 100 mg/kg dose of compound perorally in sheep; assay type: functional, Egg; conditions: route oral; in short: as §2
Ovis aries [15] = assay: Percent reduction in Trichostrongylus eggs per gram, after treatment with 300 mg/kg dose of compound perorally in sheep; assay type: functional, Egg; conditions: route oral
Ovis aries [16] = assay: Percent reduction in Nematodirus eggs per gram, after treatment with 300 mg/kg dose of compound perorally in sheep; assay type: functional, Egg; conditions: route oral; in short: as §3
Ovis aries [17] = assay: Percent reduction in Moniezia eggs per gram, after treatment with 400 mg/kg dose of compound perorally in sheep; assay type: functional, Egg; conditions: route oral; in short: as §3
Ovis aries [18] = assay: Percent reduction in Nematodirus eggs per gram, after treatment with 400 mg/kg dose of compound perorally in sheep; assay type: functional, Egg; conditions: route oral; in short: as §3
Ovis aries [19] = assay: Percent reduction in Strongyloides eggs per gram, after treatment with 400 mg/kg dose of compound perorally in sheep; assay type: functional, Egg; conditions: route oral; in short: as §2
Canis familiaris [20] = organism: Canis familiaris; assay: percent reduction in Toxascaris eggs per gram, after oral treatment of 150 mg/dog dose of compound in a single treatment; assay type: functional, Canis lupus familiaris, Egg
Canis familiaris [21] = organism: Canis familiaris; assay: percent reduction in Toxascaris eggs per gram, after oral treatment of 50 mg/dog dose of compound in a single treatment; assay type: functional, Canis lupus familiaris, Egg; in short: as §5
Ovis aries [22] = assay: Percent reduction in Ostertagia eggs per gram, after treatment with 400 mg/kg dose of compound perorally in sheep; assay type: functional, Egg; conditions: route oral; in short: as §2
Mus musculus [23] = organism: Mus musculus; assay: Percent clearance of Nematospiroides dubius from mouse after oral treatment of 1.875 mg/mouse/day; assay type: functional; in short: as §1
Canis familiaris [24] = organism: Canis familiaris; assay: percent reduction in Uncinaria eggs per gram, after oral treatment of 50 mg/dog dose of compound in a single treatment; assay type: functional, Canis lupus familiaris, Egg; in short: as §5
Ovis aries [25] = assay: Percent reduction in Oesophagostomum eggs per gram, after treatment with 400 mg/kg dose of compound perorally in sheep; assay type: functional, Egg; conditions: route oral; in short: as §3
Ovis aries [26] = assay: Percent reduction in Trichuris eggs per gram, after treatment with 300 mg/kg dose of compound perorally in sheep; assay type: functional, Egg; conditions: route oral
Ovis aries [27] = assay: Percent reduction in Trichostrongylus eggs per gram, after treatment with 400 mg/kg dose of compound perorally in sheep; assay type: functional, Egg; conditions: route oral; in short: as §2
Ovis aries [28] = assay: Percent reduction in Haemonchus eggs per gram, after treatment with 100 mg/kg dose of compound perorally in sheep; assay type: functional, Egg; conditions: route oral; in short: as §4
Ovis aries [29] = assay: Percent reduction in Oesophagostomum eggs per gram, after treatment with 100 mg/kg dose of compound perorally in sheep; assay type: functional, Egg; conditions: route oral; in short: as §3
Ovis aries [30] = assay: Percent reduction in Ostertagia eggs per gram, after treatment with 300 mg/kg dose of compound perorally in sheep; assay type: functional, Egg; conditions: route oral; in short: as §2
Canis familiaris [31] = organism: Canis familiaris; assay: percent reduction in Ancylostoma eggs per gram, after oral treatment of 50 mg/dog dose of compound in a single treatment; assay type: functional, Canis lupus familiaris, Egg
Ovis aries [32] = assay: Percent reduction in Strongyloides eggs per gram, after treatment with 300 mg/kg dose of compound perorally in sheep; assay type: functional, Egg; conditions: route oral; in short: as §2

Question: With `CSc1ccc(/C(Cl)=N/Nc2ccccc2)cc1` as the compound, how does the Parasite_Clearance (Mus musculus [1]) read?
Answer: 100%

Question: What about the Reduction (Ovis aries [2]) of the same compound?
Answer: 100%

Question: What about the Reduction (Ovis aries [3]) of the same compound?
Answer: 100%

Question: What about the Reduction (Ovis aries [4]) of the same compound?
Answer: 38%

Question: And the Reduction (Ovis aries [5])?
Answer: 98%

Question: And the Reduction (Ovis aries [6])?
Answer: 100%

Question: What about the Reduction (Canis familiaris [7]) of the same compound?
Answer: 99%

Question: What about the Reduction (Ovis aries [8]) of the same compound?
Answer: 100%

Question: What about the Reduction (Canis familiaris [9]) of the same compound?
Answer: 94%

Question: And the Reduction (Ovis aries [10])?
Answer: 100%

Question: What about the Reduction (Canis familiaris [11]) of the same compound?
Answer: 84%

Question: What about the Reduction (Ovis aries [12]) of the same compound?
Answer: 98%

Question: And the Reduction (Canis familiaris [13])?
Answer: 91%

Question: What about the Reduction (Ovis aries [14]) of the same compound?
Answer: 25%

Question: What about the Reduction (Ovis aries [15]) of the same compound?
Answer: 100%

Question: And the Reduction (Ovis aries [16])?
Answer: 100%

Question: And the Reduction (Ovis aries [17])?
Answer: 100%

Question: And the Reduction (Ovis aries [18])?
Answer: 100%

Question: And the Reduction (Ovis aries [19])?
Answer: 100%

Question: And the Reduction (Canis familiaris [20])?
Answer: 100%

Question: And the Reduction (Canis familiaris [21])?
Answer: 69%

Question: And the Reduction (Ovis aries [22])?
Answer: 100%

Question: What about the Parasite_Clearance (Mus musculus [23]) of the same compound?
Answer: 100%

Question: What about the Reduction (Canis familiaris [24]) of the same compound?
Answer: 86%

Question: What about the Reduction (Ovis aries [25]) of the same compound?
Answer: 100%

Question: And the Reduction (Ovis aries [26])?
Answer: 73%

Question: What about the Reduction (Ovis aries [27]) of the same compound?
Answer: 100%

Question: What about the Reduction (Ovis aries [28]) of the same compound?
Answer: 98%

Question: And the Reduction (Ovis aries [29])?
Answer: 100%

Question: And the Reduction (Ovis aries [30])?
Answer: 100%

Question: What about the Reduction (Canis familiaris [31]) of the same compound?
Answer: 91%

Question: And the Reduction (Ovis aries [32])?
Answer: 100%
